Data as given in ChEMBL document CHEMBL1125632, “Synthesis and copper-dependent antimycoplasmal activity of amides and amidines derived from 2-amino-1,10-phenanthroline” (1991).
Converted amounts (≈) assume the structure as drawn.

What was measured:
[1] = test system: Mycoplasmoides gallisepticum; assay: Minimum inhibitory concentration measured against Mycoplasma gallisepticum K514 in the absence of extra copper; assay type: functional
Method in brief: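 M. gallisepticum K514 grown in modified Adler medium (peptone, yeast extract, glucose, heat-inactivated horse serum, benzylpenicillin, phenol red, pH 8.0). No added copper. Compounds dissolved in DMSO (final 1.25%) and tested as serial 2-fold dilutions in duplicate, 3 nM to 100 μM. Tubes with 3 mL medium received 1 mL fresh culture and were held 24 h at 37 °C. MIC is the lowest concentration giving no indicator colour change.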

[2] = test system: Mycoplasmoides gallisepticum; assay: Minimum inhibitory concentration measured against Mycoplasma gallisepticum K514 in the presence of extra copper; assay type: functional
Method in brief: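 M. gallisepticum K514 grown in modified Adler medium (peptone, yeast extract, glucose, horse serum, benzylpenicillin, phenol red, pH 8.0) with CuSO4 at 40 μM final. Compounds in DMSO (1.25% final), serial 2-fold dilutions in duplicate over 3 nM–100 μM. 3 mL medium plus 1 mL fresh culture, incubated 24 h at 37 °C. MIC is the lowest concentration with no phenol-red colour change.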

Compound | MIC [1] | MIC [2]
CUPRIC SULFATE | 700 µM | –
COc1ccc(C(=O)Nc2ccc3ccc4cccnc4c3n2)cc1 | > 100 µM | 0.046 µM
O=C(Nc1ccc2ccc3cccnc3c2n1)c1ccc(Cl)c(Cl)c1 | > 100 µM | 0.095 µM
CCCCc1ccc2ccc3ccc(NC(=O)c4ccc(C)cc4)nc3c2n1 | > 100 µM | 0.37 µM
N=C(Nc1ccc2ccc3cccnc3c2n1)c1ccccc1 | > 100 µM | 0.2 µM
CCCCCCCCCC(=O)Nc1ccc2ccc3cccnc3c2n1 | > 100 µM | 0.37 µM
Cc1ccc(C(=O)Nc2ccc3ccc4cccnc4c3n2)cc1 | > 100 µM | 0.023 µM
O=C(Nc1ccc2ccc3ccc(NC(=O)c4ccccc4)nc3c2n1)c1ccccc1 | > 100 µM | 0.05 µM
Nc1ccc2ccc3ccc(N)nc3c2n1 | > 100 µM | 0.8 µM
N=C(Nc1ccc2ccc3cccnc3c2n1)c1ccc(Cl)c(Cl)c1 | > 100 µM | 0.2 µM
N=C(Nc1ccc2ccc3cccnc3c2n1)c1ccc(Cl)cc1 | > 100 µM | 0.2 µM
CC[C@H]1OC(=O)C[C@@H](O)[C@H](C)[C@@H](O[C@@H]2O[C@H](C)[C@@H](O[C@H]3C[C@@](C)(O)[C@@H](O)[C@H](C)O3)[C@H](N(C)C)[C@H]2O)[C@@H](CC=O)C[C@@H](C)C(=O)/C=C/C(C)=C/[C@@H]1CO[C@@H]1O[C@H](C)[C@@H](O)[C@@H](OC)[C@H]1OC [TYLOSIN] | 0.1 µM (≈ 0.0916 µg/mL) | 0.1 µM
O=C(Nc1ccc2ccc3cccnc3c2n1)c1ccccc1 | > 100 µM | 0.023 µM
CCCCc1ccc2ccc3ccc(NC(=O)c4ccccc4)nc3c2n1 | > 100 µM | 0.2 µM
O=C(Nc1ccc2ccc3cccnc3c2n1)c1ccc(Cl)cc1 | > 100 µM | 0.023 µM
CCCCC(CC)C(=O)Nc1ccc2ccc3cccnc3c2n1 (configuration not stated) | > 100 µM | 0.23 µM
CCCCc1ccc2ccc3ccc(NC(=O)c4ccc(Cl)cc4)nc3c2n1 | > 100 µM | 0.75 µM
CCCCc1ccc2ccc3ccc(NC(=O)c4ccc(Cl)c(Cl)c4)nc3c2n1 | > 100 µM | 1.5 µM
Nc1ccc2ccc3cccnc3c2n1 | > 100 µM | 3.1 µM
